Our source for the Ki and Activity values is ChEMBL document CHEMBL1152298 (J Med Chem, 2008).

In test [1] the target is GABA A receptor alpha-3/beta-2/gamma-2 (Rattus norvegicus, UniProt P18508+P20236+P63138). The experiment in a line: Displacement of [3H]Ro-151788 from benzodiazepine binding site of GABAA alpha-3-beta-2-gamma-2 receptor expressed in HEK293T cells. The format is cell-based, HEK-293T. An outline of the steps: (§1)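 α2 or α3 subunits were co-transfected with β2 and γ2, all in pRK5, into HEK293T cells by CaHPO4 precipitation at 4 μg per subunit. Membranes were prepared at 48 h. IC50 came from a one-site competition fit and was converted to Ki by Cheng-Prusoff. Mean ± SD of ≥3 experiments.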

The nature of test [2]: Displacement of [3H]Ro-151788 from benzodiazepine binding site of GABAA alpha-1-beta-2-gamma-2 T81C receptor mutant expressed in HEK293T cells. The following applies: hek-293t. It counts as cell-based. Background: Displacement assays read how much labelled ligand stays bound in the presence of the test substance.
Test [3] can be described thus: Displacement of [3H]Ro-151788 from benzodiazepine binding site of GABAA alpha-1-beta-2-gamma-2 A79C receptor mutant expressed in HEK293T cells. It counts as cell-based. The following applies: hek-293t.
A short description of test [4]: Displacement of [3H]Ro-151788 from benzodiazepine binding site of GABAA alpha1 V202C beta2gamma2 receptor mutant expressed in HEK293T cells. The format is cell-based. Conditions: hek-293t.
Test [5] in a line: Displacement of [3H]Ro-151788 from benzodiazepine binding site of GABAA alpha-1-beta-2-gamma-2 L140C receptor mutant expressed in HEK293T cells. The format is cell-based. Conditions: hek-293t.
A short description of test [6]: Displacement of [3H]Ro15-1788 from benzodiazepine binding site of GABAA alpha-1 T206C beta2gamma2 receptor mutant expressed in HEK293T cells. The format is cell-based. The following applies: hek-293t.
Test [7] in a line: Displacement of [3H]Ro-151788 from benzodiazepine binding site of GABAA alpha1 S204C beta2gamma2 receptor mutant expressed in HEK293T cells. It counts as cell-based. The following applies: hek-293t.
Test [8] can be described thus: Displacement of [3H]Ro-151788 from benzodiazepine binding site of GABAA alpha-1-beta-2-gamma-2 R185C receptor mutant expressed in HEK293T cells. It counts as cell-based. The following applies: hek-293t.
The nature of test [9]: Displacement of [3H]Ro15-1788 from benzodiazepine binding site of GABAA alpha-1 G157C beta2gamma2 receptor mutant expressed in HEK293T cells. It counts as cell-based. The following applies: hek-293t.
Test [10] in a line: Displacement of [3H]Ro15-1788 from benzodiazepine binding site of GABAA alpha-1 F99C beta2gamma2 receptor mutant expressed in HEK293T cells. The following applies: hek-293t. It counts as cell-based.
Test [11] can be described thus: Displacement of [3H]Ro-151788 from benzodiazepine binding site of GABAA alpha-1-beta-2-gamma-2 T126C receptor mutant expressed in HEK293T cells. It counts as cell-based. Conditions: hek-293t.
A short description of test [12]: Displacement of [3H]Ro-151788 from benzodiazepine binding site of GABAA alpha-1-beta-2-gamma-2 M130C receptor mutant expressed in HEK293T cells. It counts as cell-based. The following applies: hek-293t.
The nature of test [13]: Displacement of [3H]Ro-151788 from benzodiazepine binding site of GABAA alpha-1-beta-2-gamma-2 D56C receptor mutant expressed in HEK293T cells. The format is cell-based. Conditions: hek-293t.
The nature of test [14]: Displacement of [3H]Ro-151788 from benzodiazepine binding site of GABAA alpha1 A160C beta2gamma2 receptor mutant expressed in HEK293T cells. The following applies: hek-293t. The format is cell-based.
Test [15] is described as follows: Displacement of [3H]Ro-151788 from benzodiazepine binding site of GABAA alpha-1-beta-2-gamma-2 R194C receptor mutant expressed in HEK293T cells. Conditions: hek-293t. It counts as cell-based. An outline of the steps:
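Transiently expressed in HEK293T (CaHPO4 transfection, equal α/β/γ DNA, 4 μg/subunit; cysteine-mutant γ2L with WT α1, β2). […] One-site competition fit for IC50; Ki by Cheng-Prusoff; mean ± SD, three experiments in triplicate; mutant/WT Ki ratio.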

In test [16] the target is GABA A receptor alpha-2/beta-2/gamma-2 (Rattus norvegicus, UniProt P18508+P23576+P63138). The experiment in a line: Displacement of [3H]Ro-151788 from benzodiazepine binding site of GABAA alpha-2-beta-2-gamma-2 receptor expressed in HEK293T cells. The format is cell-based, HEK-293T. In short, it runs like this: as §1
A short description of test [17]: Displacement of [3H]Ro15-1788 from benzodiazepine binding site of GABAA alpha-1 V211C beta2gamma2 receptor mutant expressed in HEK293T cells. It counts as cell-based. The following applies: hek-293t. In short, it runs like this: (§2)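 Cysteine mutant α1 subunit made by recombinant PCR, co-transfected with WT β2 and γ2L (equal DNA ratios, 4 μg/subunit, CaHPO4 method) into HEK293T cells; membranes harvested 48 h post-transfection. One-site competition fit; Ki by Cheng-Prusoff; three experiments in triplicate, mean ± SD.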

The nature of test [18]: Displacement of [3H]Ro15-1788 from benzodiazepine binding site of GABAA alpha1 T162C beta-2-gamma-2 receptor mutant expressed in HEK293T cells. The format is cell-based. The following applies: hek-293t. An outline of the steps:
as §2

Test [19] is described as follows: Displacement of [3H]Ro-151788 from benzodiazepine binding site of GABAA alpha-1-beta-2-gamma-2 […] receptor mutant expressed in HEK293T cells. Conditions: hek-293t. It counts as cell-based.
Test [20] can be described thus: Displacement of [3H]Ro-151788 from benzodiazepine binding site of GABAA alpha-1-beta-2-gamma-2 R132C receptor mutant expressed in HEK293T cells. The format is cell-based. Conditions: hek-293t.
Test [21] can be described thus: Displacement of [3H]Ro15-1788 from benzodiazepine binding site of GABAA alpha-1 G200C beta2gamma2 receptor mutant expressed in HEK293T cells. The format is cell-based. The following applies: hek-293t.
Test [22] can be described thus: Displacement of [3H]Ro-151788 from benzodiazepine binding site of GABAA alpha-1-beta-2-gamma-2 T142C receptor mutant expressed in HEK293T cells. Conditions: hek-293t. The format is cell-based.
A short description of test [23]: Displacement of [3H]Ro-151788 from benzodiazepine binding site of GABAA alpha1 S205C beta2gamma2 receptor mutant expressed in HEK293T cells. Conditions: hek-293t. The format is cell-based.
The subject of test [24] is HEK-293T. Briefly: Displacement of [3H]Ro15-1788 from benzodiazepine binding site of GABAA alpha1 Y209C beta2gamma2 receptor mutant expressed in HEK293T cells. It counts as cell-based. An outline of the steps: (§3)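 HEK293T cells in MEM with 10% FBS were transiently transfected by CaHPO4 precipitation with α1, β2 and γ2L subunits (WT or PCR-made, sequence-verified cysteine mutant) in pUNIV, using equal ratios at 4 μg per subunit. Membranes were harvested at 48 h. […] Ki was derived from a one-site fit using Cheng-Prusoff. Mean ± SD, three experiments in triplicate.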

For test [25], the system named is HEK-293T. Briefly: Displacement of [3H]Ro-151788 from benzodiazepine binding site of GABAA alpha-1-beta-2-gamma-2 F77C receptor mutant expressed in HEK293T cells. The format is cell-based. An outline of the steps: as §3
Test [26] relates to HEK-293T. The experiment in a line: Displacement of [3H]Ro-151788 from benzodiazepine binding site of GABAA alpha1 D97C beta2gamma2 receptor mutant expressed in HEK293T cells. It counts as cell-based. An outline of the steps:
as §3

Active and inactive are the calls of the source. No cut-off for these calls is given here.

GABA A receptor alpha-3/beta-2/gamma-2, sequence (P18508 whole entry): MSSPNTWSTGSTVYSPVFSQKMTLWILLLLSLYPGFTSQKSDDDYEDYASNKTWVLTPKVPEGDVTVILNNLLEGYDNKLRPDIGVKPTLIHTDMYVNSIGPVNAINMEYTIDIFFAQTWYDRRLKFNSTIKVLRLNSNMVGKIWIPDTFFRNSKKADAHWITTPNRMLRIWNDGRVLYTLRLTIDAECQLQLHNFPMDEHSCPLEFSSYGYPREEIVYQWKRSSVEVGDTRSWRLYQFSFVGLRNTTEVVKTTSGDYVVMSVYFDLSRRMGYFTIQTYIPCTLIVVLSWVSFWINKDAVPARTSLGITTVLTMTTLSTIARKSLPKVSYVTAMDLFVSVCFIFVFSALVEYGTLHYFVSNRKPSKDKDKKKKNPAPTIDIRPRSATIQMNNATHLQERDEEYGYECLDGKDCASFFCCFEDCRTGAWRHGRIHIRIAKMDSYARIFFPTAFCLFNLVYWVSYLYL
GABA A receptor alpha-3/beta-2/gamma-2, sequence (P20236 whole entry): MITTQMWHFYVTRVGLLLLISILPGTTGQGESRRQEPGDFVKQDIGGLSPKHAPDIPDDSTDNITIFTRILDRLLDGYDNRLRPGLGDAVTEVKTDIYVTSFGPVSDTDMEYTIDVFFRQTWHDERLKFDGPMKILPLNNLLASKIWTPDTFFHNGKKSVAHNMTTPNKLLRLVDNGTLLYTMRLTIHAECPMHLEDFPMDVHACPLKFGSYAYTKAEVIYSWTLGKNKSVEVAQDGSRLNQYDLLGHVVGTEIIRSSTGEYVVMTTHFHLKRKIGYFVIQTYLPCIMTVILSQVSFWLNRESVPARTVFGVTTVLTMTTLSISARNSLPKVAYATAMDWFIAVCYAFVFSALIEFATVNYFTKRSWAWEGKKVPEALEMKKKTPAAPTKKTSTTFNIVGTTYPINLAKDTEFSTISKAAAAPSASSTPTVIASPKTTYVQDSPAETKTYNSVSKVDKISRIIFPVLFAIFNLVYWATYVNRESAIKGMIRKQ
GABA A receptor alpha-3/beta-2/gamma-2, sequence (P63138 whole entry): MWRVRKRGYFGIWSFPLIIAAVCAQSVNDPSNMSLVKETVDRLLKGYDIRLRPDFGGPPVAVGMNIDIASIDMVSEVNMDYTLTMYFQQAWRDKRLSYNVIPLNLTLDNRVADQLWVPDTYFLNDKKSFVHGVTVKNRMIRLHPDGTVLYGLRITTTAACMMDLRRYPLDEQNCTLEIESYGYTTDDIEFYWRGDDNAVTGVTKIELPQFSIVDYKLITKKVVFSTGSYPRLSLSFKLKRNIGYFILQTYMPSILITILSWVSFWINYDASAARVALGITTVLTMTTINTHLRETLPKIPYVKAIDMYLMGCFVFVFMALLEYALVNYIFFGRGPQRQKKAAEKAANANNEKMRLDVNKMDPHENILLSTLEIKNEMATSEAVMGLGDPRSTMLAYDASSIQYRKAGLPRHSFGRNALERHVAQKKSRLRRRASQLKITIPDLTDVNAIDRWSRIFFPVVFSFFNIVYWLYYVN
GABA A receptor alpha-2/beta-2/gamma-2, sequence (P18508 whole entry): as the sequence (P18508 whole entry) above
GABA A receptor alpha-2/beta-2/gamma-2, sequence (P23576 whole entry): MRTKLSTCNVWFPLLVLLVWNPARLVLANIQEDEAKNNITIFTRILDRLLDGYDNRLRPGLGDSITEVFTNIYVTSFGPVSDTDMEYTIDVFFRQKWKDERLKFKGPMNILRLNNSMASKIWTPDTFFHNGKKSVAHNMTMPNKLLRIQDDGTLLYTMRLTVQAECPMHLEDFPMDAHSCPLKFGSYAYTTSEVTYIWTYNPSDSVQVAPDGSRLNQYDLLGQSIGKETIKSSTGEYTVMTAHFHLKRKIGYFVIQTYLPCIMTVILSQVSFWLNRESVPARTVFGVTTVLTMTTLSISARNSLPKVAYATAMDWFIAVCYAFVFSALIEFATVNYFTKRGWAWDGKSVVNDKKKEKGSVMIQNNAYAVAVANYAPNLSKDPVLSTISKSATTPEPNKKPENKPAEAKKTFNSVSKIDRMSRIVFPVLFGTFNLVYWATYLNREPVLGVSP
GABA A receptor alpha-2/beta-2/gamma-2, sequence (P63138 whole entry): as the sequence (P63138 whole entry) above

The term Ki denotes the equilibrium dissociation constant of an inhibitor or competing ligand from its target. A higher Ki goes with a looser hold on the target. With `CN1CCN(C(=O)O[C@H]2c3nccnc3C(=O)N2c2ccc(Cl)cn2)CC1` [ESZOPICLONE], the Ki in test [1] worked out at 0.162 µM; in test [2], 0.0752 µM; in test [3], 0.393 µM; in test [4], 0.249 µM; in [5], 0.0463 µM; in test [6], 0.00083 µM. In addition, the Ki in test [7] came to 0.0579 µM; in [8], 0.0709 µM; in test [9] it was 2.1 µM; in test [10] it was 0.407 µM; in test [11] it was 0.0719 µM; in test [12] it was 0.102 µM. Further, the Ki was determined as 0.0824 µM in test [13]; 0.0604 µM in test [14]; 0.067 µM in test [15]; 0.114 µM in test [16]; 0.0624 µM in [17]; 0.0338 µM in [18]. The Ki in test [19] came to 0.0224 µM; in [20] it was 0.11 µM; in [21], 0.119 µM; in test [22], 0.503 µM; in [23], 0.0349 µM.

In the case of `CCOC(=O)c1ncn2c1CN(C)C(=O)c1cc(F)ccc1-2` [FLUMAZENIL], the outcome in the test on HEK-293T [24], in the test on HEK-293T [25] and in the test on HEK-293T [26] was inactive.
